# Measured values: ChEMBL document CHEMBL5058577, “EUbOPEN Chemogenomics Library 2 (Multiplex)” (2022)
# Non-standard residues stand in square brackets, D forms with d. Residues, ends and D or L forms follow the SMILES beside them.
# System: HEK-293T
# Experiment: Multiplex assay against HEK293T
# Type: toxicity, cell-based
# Details: human
# Summary of the method: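 Values for tubulin, mitochondrial-mass and membrane-permeability phenotypes are per cents of cells with healthy nuclei. These cells were identified by CellPathfinder machine-learning gating of live cells that had been stained at seeding with Hoechst33342, BioTracker Green Microtubule Cytoskeleton Dye, MitoTracker Red and Annexin V Alexa Fluor 680 and imaged on a CQ1 microscope at 37°C and 5% CO2 after compound addition. The gating first set Hoechst high-intensity objects apart from normal cells, then split normal cells into healthy, pyknosed or fragmented nuclei, and pyknosed cells into mitotic or apoptotic.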
# [1] = 12 h, 1 µM, compound concentration 1 uM, replicate 1
# [2] = 12 h, 1 µM, compound concentration 1 uM, replicate 2
# [3] = 12 h, 10 µM, compound concentration 10 uM, replicate 1
# [4] = 12 h, 10 µM, compound concentration 10 uM, replicate 2
# [5] = 24 h, 1 µM, compound concentration 1 uM, replicate 1
# [6] = 24 h, 1 µM, compound concentration 1 uM, replicate 2
# [7] = 24 h, 10 µM, compound concentration 10 uM, replicate 1
# [8] = 24 h, 10 µM, compound concentration 10 uM, replicate 2
# [9] = 48 h, 1 µM, compound concentration 1 uM, replicate 1
# [10] = 48 h, 1 µM, compound concentration 1 uM, replicate 2
# [11] = 48 h, 10 µM, compound concentration 10 uM, replicate 1
# [12] = 48 h, 10 µM, compound concentration 10 uM, replicate 2
smiles,measurement,setting,value
CCC(=O)OCC(=O)[C@@]1(OC(=O)CC)[C@@H](C)C[C@H]2[C@@H]3CCC4=CC(=O)C=C[C@]4(C)[C@@]3(Cl)[C@@H](O)C[C@@]21C [BECLOMETHASONE DIPROPIONATE],Population Apoptotic (%),[1],43%
same,Population Fragmented Nuclei (%),[1],8%
same,Population Healthy Nuclei (%),[1],75%
same,Population Hoechst High Intensity Objects (%),[1],7%
same,Population Membrane Permeable-Phenotype (%),[1],0%
same,Population Mitochondria Different-Phenotype (%),[1],60%
same,Population Mitotic Cells (%),[1],56%
same,Population Normal (%),[1],92%
same,Population Pyknosed Nuclei (%),[1],15%
same,Population Tubulin-Different-Phenotype (%),[1],48%
same,Total Cell Count,[1],388
same,Population Apoptotic (%),[2],47%
same,Population Fragmented Nuclei (%),[2],5%
same,Population Healthy Nuclei (%),[2],74%
same,Population Hoechst High Intensity Objects (%),[2],4%
same,Population Mitochondria Different-Phenotype (%),[2],75%
same,Population Mitotic Cells (%),[2],52%
same,Population Normal (%),[2],95%
same,Population Pyknosed Nuclei (%),[2],19%
same,Population Tubulin-Different-Phenotype (%),[2],42%
same,Total Cell Count,[2],356
same,Population Apoptotic (%),[3],60%
same,Population Fragmented Nuclei (%),[3],8%
same,Population Healthy Nuclei (%),[3],66%
same,Population Hoechst High Intensity Objects (%),[3],14%
same,Population Membrane Permeable-Phenotype (%),[3],0%
same,Population Mitochondria Different-Phenotype (%),[3],87%
same,Population Mitotic Cells (%),[3],39%
same,Population Normal (%),[3],85%
same,Population Pyknosed Nuclei (%),[3],25%
same,Population Tubulin-Different-Phenotype (%),[3],65%
same,Total Cell Count,[3],236
same,Population Apoptotic (%),[4],68%
same,Population Fragmented Nuclei (%),[4],6%
same,Population Hoechst High Intensity Objects (%),[4],16%
same,Population Mitochondria Different-Phenotype (%),[4],93%
same,Population Mitotic Cells (%),[4],31%
same,Population Normal (%),[4],83%
same,Population Pyknosed Nuclei (%),[4],27%
same,Population Tubulin-Different-Phenotype (%),[4],35%
same,Total Cell Count,[4],252
same,Population Apoptotic (%),[5],32%
same,Population Fragmented Nuclei (%),[5],7%
same,Population Healthy Nuclei (%),[5],81%
same,Population Hoechst High Intensity Objects (%),[5],4%
same,Population Membrane Permeable-Phenotype (%),[5],0%
same,Population Mitochondria Different-Phenotype (%),[5],40%
same,Population Mitotic Cells (%),[5],67%
same,Population Normal (%),[5],95%
same,Population Pyknosed Nuclei (%),[5],11%
same,Population Tubulin-Different-Phenotype (%),[5],31%
same,Total Cell Count,[5],507
same,Population Apoptotic (%),[6],43%
same,Population Hoechst High Intensity Objects (%),[6],5%
same,Population Mitochondria Different-Phenotype (%),[6],52%
same,Population Mitotic Cells (%),[6],56%
same,Population Normal (%),[6],94%
same,Population Tubulin-Different-Phenotype (%),[6],18%
same,Total Cell Count,[6],446
same,Population Apoptotic (%),[7],56%
same,Population Fragmented Nuclei (%),[7],13%
same,Population Healthy Nuclei (%),[7],65%
same,Population Hoechst High Intensity Objects (%),[7],11%
same,Population Membrane Permeable-Phenotype (%),[7],0%
same,Population Mitochondria Different-Phenotype (%),[7],89%
same,Population Mitotic Cells (%),[7],44%
same,Population Normal (%),[7],88%
same,Population Pyknosed Nuclei (%),[7],21%
same,Population Tubulin-Different-Phenotype (%),[7],73%
same,Total Cell Count,[7],270
same,Population Apoptotic (%),[8],62%
same,Population Fragmented Nuclei (%),[8],5%
same,Population Healthy Nuclei (%),[8],71%
same,Population Hoechst High Intensity Objects (%),[8],9%
same,Population Mitochondria Different-Phenotype (%),[8],97%
same,Population Mitotic Cells (%),[8],37%
same,Population Normal (%),[8],90%
same,Population Pyknosed Nuclei (%),[8],23%
same,Population Tubulin-Different-Phenotype (%),[8],43%
same,Total Cell Count,[8],243
same,Population Apoptotic (%),[9],30%
same,Population Fragmented Nuclei (%),[9],11%
same,Population Healthy Nuclei (%),[9],78%
same,Population Hoechst High Intensity Objects (%),[9],4%
same,Population Membrane Permeable-Phenotype (%),[9],0%
same,Population Mitochondria Different-Phenotype (%),[9],28%
same,Population Mitotic Cells (%),[9],69%
same,Population Normal (%),[9],95%
same,Population Pyknosed Nuclei (%),[9],9%
same,Population Tubulin-Different-Phenotype (%),[9],18%
same,Total Cell Count,[9],742
same,Population Apoptotic (%),[10],31%
same,Population Fragmented Nuclei (%),[10],12%
same,Population Healthy Nuclei (%),[10],79%
same,Population Hoechst High Intensity Objects (%),[10],3%
same,Population Mitochondria Different-Phenotype (%),[10],32%
same,Population Mitotic Cells (%),[10],68%
same,Population Normal (%),[10],96%
same,Population Pyknosed Nuclei (%),[10],8%
same,Population Tubulin-Different-Phenotype (%),[10],17%
same,Total Cell Count,[10],655
same,Population Apoptotic (%),[11],67%
same,Population Fragmented Nuclei (%),[11],14%
same,Population Healthy Nuclei (%),[11],72%
same,Population Hoechst High Intensity Objects (%),[11],5%
same,Population Membrane Permeable-Phenotype (%),[11],0%
same,Population Mitochondria Different-Phenotype (%),[11],72%
same,Population Mitotic Cells (%),[11],32%
same,Population Normal (%),[11],94%
same,Population Pyknosed Nuclei (%),[11],13%
same,Population Tubulin-Different-Phenotype (%),[11],43%
same,Total Cell Count,[11],347
same,Population Apoptotic (%),[12],65%
same,Population Fragmented Nuclei (%),[12],12%
same,Population Mitochondria Different-Phenotype (%),[12],90%
same,Population Mitotic Cells (%),[12],34%
same,Population Pyknosed Nuclei (%),[12],15%
same,Population Tubulin-Different-Phenotype (%),[12],62%
same,Total Cell Count,[12],283
CC(C)C[C@@H]1NC(=O)[C@@H](C(C)C)NC(=O)[C@@H]2CCCN2C(=O)[C@@H](CC(=O)O)NC(=O)[C@@H](Cc2c[nH]c3ccccc23)NC1=O [BQ-123] (cyclo(L[dW][dD]P[dV])),Population Apoptotic (%),[1],46%
same,Population Fragmented Nuclei (%),[1],7%
same,Population Healthy Nuclei (%),[1],80%
same,Population Hoechst High Intensity Objects (%),[1],4%
same,Population Membrane Permeable-Phenotype (%),[1],0%
same,Population Mitochondria Different-Phenotype (%),[1],39%
same,Population Mitotic Cells (%),[1],53%
same,Population Normal (%),[1],95%
same,Population Pyknosed Nuclei (%),[1],11%
same,Population Tubulin-Different-Phenotype (%),[1],32%
same,Total Cell Count,[1],376
same,Population Fragmented Nuclei (%),[2],5%
same,Population Healthy Nuclei (%),[2],82%
same,Population Hoechst High Intensity Objects (%),[2],7%
same,Population Mitochondria Different-Phenotype (%),[2],59%
same,Population Normal (%),[2],92%
same,Population Tubulin-Different-Phenotype (%),[2],19%
same,Total Cell Count,[2],392
same,Population Apoptotic (%),[3],30%
same,Population Fragmented Nuclei (%),[3],7%
same,Population Healthy Nuclei (%),[3],78%
same,Population Hoechst High Intensity Objects (%),[3],7%
same,Population Membrane Permeable-Phenotype (%),[3],0%
same,Population Mitochondria Different-Phenotype (%),[3],48%
same,Population Mitotic Cells (%),[3],69%
same,Population Normal (%),[3],92%
same,Population Pyknosed Nuclei (%),[3],14%
same,Population Tubulin-Different-Phenotype (%),[3],31%
same,Total Cell Count,[3],387
same,Population Apoptotic (%),[4],71%
same,Population Fragmented Nuclei (%),[4],5%
same,Population Hoechst High Intensity Objects (%),[4],11%
same,Population Mitochondria Different-Phenotype (%),[4],65%
same,Population Mitotic Cells (%),[4],28%
same,Population Normal (%),[4],88%
same,Population Pyknosed Nuclei (%),[4],16%
same,Population Tubulin-Different-Phenotype (%),[4],22%
same,Total Cell Count,[4],265
same,Population Apoptotic (%),[5],26%
same,Population Fragmented Nuclei (%),[5],10%
same,Population Healthy Nuclei (%),[5],79%
same,Population Hoechst High Intensity Objects (%),[5],3%
same,Population Membrane Permeable-Phenotype (%),[5],0%
same,Population Mitochondria Different-Phenotype (%),[5],27%
same,Population Mitotic Cells (%),[5],73%
same,Population Normal (%),[5],96%
same,Population Pyknosed Nuclei (%),[5],9%
same,Population Tubulin-Different-Phenotype (%),[5],21%
same,Total Cell Count,[5],497
same,Population Apoptotic (%),[6],40%
same,Population Fragmented Nuclei (%),[6],7%
same,Population Healthy Nuclei (%),[6],82%
same,Population Hoechst High Intensity Objects (%),[6],5%
same,Population Mitochondria Different-Phenotype (%),[6],35%
same,Population Mitotic Cells (%),[6],59%
same,Population Normal (%),[6],94%
same,Population Tubulin-Different-Phenotype (%),[6],14%
same,Total Cell Count,[6],538
same,Population Apoptotic (%),[7],25%
same,Population Fragmented Nuclei (%),[7],11%
same,Population Healthy Nuclei (%),[7],77%
same,Population Hoechst High Intensity Objects (%),[7],6%
same,Population Membrane Permeable-Phenotype (%),[7],0%
same,Population Mitochondria Different-Phenotype (%),[7],31%
same,Population Mitotic Cells (%),[7],75%
same,Population Normal (%),[7],93%
same,Population Pyknosed Nuclei (%),[7],11%
same,Population Tubulin-Different-Phenotype (%),[7],24%
same,Total Cell Count,[7],511
same,Population Apoptotic (%),[8],57%
same,Population Fragmented Nuclei (%),[8],8%
same,Population Healthy Nuclei (%),[8],78%
same,Population Hoechst High Intensity Objects (%),[8],7%
same,Population Mitochondria Different-Phenotype (%),[8],50%
same,Population Mitotic Cells (%),[8],42%
same,Population Normal (%),[8],92%
same,Population Pyknosed Nuclei (%),[8],12%
same,Population Tubulin-Different-Phenotype (%),[8],18%
same,Total Cell Count,[8],302
same,Population Apoptotic (%),[9],21%
same,Population Fragmented Nuclei (%),[9],11%
same,Population Healthy Nuclei (%),[9],79%
same,Population Hoechst High Intensity Objects (%),[9],3%
same,Population Membrane Permeable-Phenotype (%),[9],0%
same,Population Mitochondria Different-Phenotype (%),[9],22%
same,Population Mitotic Cells (%),[9],78%
same,Population Normal (%),[9],96%
same,Population Pyknosed Nuclei (%),[9],9%
same,Population Tubulin-Different-Phenotype (%),[9],15%
same,Total Cell Count,[9],719
same,Population Apoptotic (%),[10],24%
same,Population Healthy Nuclei (%),[10],81%
same,Population Hoechst High Intensity Objects (%),[10],5%
same,Population Membrane Permeable-Phenotype (%),[10],1%
same,Population Mitochondria Different-Phenotype (%),[10],18%
same,Population Mitotic Cells (%),[10],75%
same,Population Normal (%),[10],94%
same,Population Pyknosed Nuclei (%),[10],7%
same,Population Tubulin-Different-Phenotype (%),[10],10%
same,Total Cell Count,[10],777
same,Population Apoptotic (%),[11],25%
same,Population Fragmented Nuclei (%),[11],16%
same,Population Healthy Nuclei (%),[11],77%
same,Population Hoechst High Intensity Objects (%),[11],3%
same,Population Membrane Permeable-Phenotype (%),[11],1%
same,Population Mitochondria Different-Phenotype (%),[11],21%
same,Population Mitotic Cells (%),[11],75%
same,Population Normal (%),[11],96%
same,Population Pyknosed Nuclei (%),[11],6%
same,Population Tubulin-Different-Phenotype (%),[11],15%
same,Total Cell Count,[11],756
same,Population Apoptotic (%),[12],40%
same,Population Fragmented Nuclei (%),[12],11%
same,Population Healthy Nuclei (%),[12],80%
same,Population Membrane Permeable-Phenotype (%),[12],0%
same,Population Mitochondria Different-Phenotype (%),[12],29%
same,Population Mitotic Cells (%),[12],59%
same,Population Pyknosed Nuclei (%),[12],8%
same,Population Tubulin-Different-Phenotype (%),[12],16%
same,Total Cell Count,[12],477
